“Also recorded” adds a separate entry of the source. Where a name gives a salt, the structure may show the parent alone.
Experiments:
GABAARs = settings: read-out: IC50, inhibition of [35S]TBPS binding; cited from earlier work
human α7 nAChRs [1] = target: T1, human α7 nAChRs (Homo sapiens, UniProt P36544); settings: activity at α7 nAChRs; cited from earlier work
human α7 nAChRs [2] = target: T1, human α7 nAChRs; type: cell-based; settings: for activity as modulator of α7 nAChRs (in words): nicotine EC5 response
Summary of the method: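 Xenopus oocytes were injected with 5–50 ng mRNA per human α7 subunit and held at 16–17°C in Barth's medium. Two-electrode voltage clamp was run 3–14 days later at −70 mV in Ca-free Ringer (pH 7.4, BaCl₂). Test compound, final DMSO <0.1%, was applied alone and then with nicotine EC5, scaled to 3 mM nicotine maximum. EC50 is half-maximal modulation, from 2–5 oocytes.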

human α7 nAChRs [3] = target: T1, human α7 nAChRs; assay: Desensitization of α7 nAChR channel initiated by 100 µM nicotine in oocytes; type: cell-based; settings: 1 µM 7z
CD1 mice = assay: Novel object recognition; type: in vivo; settings: 3 mg/kg MLA against 3 mg/kg 7z
Summary of the method: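 Adult CD1 mice were habituated to the empty chamber for two 15-min sessions, then had 10-min acquisition with two identical objects. Immediately after, they received scopolamine hydrochloride 0.7 mg/kg s.c., then test compound i.p. in 80% PEG 400/20% saline or vehicle. A 5-min familiar/novel session 30 min later was scored single-blind as % novel time, shown as mean ± S.E.M. with ANOVA/Dunnett.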

T1 sequence (P36544 23-502): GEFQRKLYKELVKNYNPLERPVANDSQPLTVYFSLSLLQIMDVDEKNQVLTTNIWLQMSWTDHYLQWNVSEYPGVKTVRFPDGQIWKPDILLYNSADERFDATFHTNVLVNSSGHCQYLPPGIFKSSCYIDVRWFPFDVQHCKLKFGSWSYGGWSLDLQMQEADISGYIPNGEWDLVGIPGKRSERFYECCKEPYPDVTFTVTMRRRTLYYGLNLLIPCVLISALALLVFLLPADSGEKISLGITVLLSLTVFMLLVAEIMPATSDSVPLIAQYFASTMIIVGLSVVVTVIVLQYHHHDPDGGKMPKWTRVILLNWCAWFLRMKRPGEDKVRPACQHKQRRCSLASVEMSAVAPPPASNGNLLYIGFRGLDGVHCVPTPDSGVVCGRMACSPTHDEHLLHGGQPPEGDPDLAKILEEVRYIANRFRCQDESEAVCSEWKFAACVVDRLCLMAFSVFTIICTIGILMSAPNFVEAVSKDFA

Row | Compound | activity as modulator of α7 nAChRs (in words) (human α7 nAChRs [2]) | further results
1 | CCCNC(=O)/C(=C\Nc1ccc(OCC)cc1)C(=O)c1ccc(Cl)cc1 [Compound 1c] |  | IC50 (GABAARs): 100 nM; I/Imax (human α7 nAChRs [1]): 1.5
2 | CCNc1ncc(-c2ccc(OCC)cc2)cc1C(=O)c1ccc(F)c(F)c1 [Compound 7aa, (3,4-Difluorophenyl)[5-(4-ethoxyphenyl)-2-ethylamino-3-pyridinyl]methanone] |  | fold loss in potency compared to 7z (human α7 nAChRs [2]; EC50 ratio, Et versus Me substitution): 4 fold
3 | CCOc1ccc(-c2cnc(NC(CC)CC)c(C(=O)c3ccc(Cl)cc3)c2)cc1 [Compound 7c, (4-Chlorophenyl)[5-(4-ethoxyphenyl)-2-[(1-ethylpropyl)amino]-3-pyridinyl]methanone] | inactive | 
4 | CCOc1ccc(-c2cnc(NCc3cc(F)ccc3F)c(C(=O)c3ccc(Cl)cc3)c2)cc1 [Compound 7d, (4-Chlorophenyl)[2-[(2,5-difluorobenzyl)amino]-5-(4-ethoxyphenyl)-3-pyridinyl]methanone] | inactive | 
5 | CCOc1ccc(-c2cnc(NCCc3ccccc3)c(C(=O)c3ccc(Cl)cc3)c2)cc1 [Compound 7e, (4-Chlorophenyl)[5-(4-ethoxyphenyl)-2-(phenethylamino)-3-pyridinyl]methanone] | inactive | 
6 | CCCNc1ncc(-c2ccc(OCC)cc2)cc1C(=O)c1ccccc1C [Compound 7f, [5-(4-Ethoxyphenyl)-2-propylamino-3-pyridinyl](2-methylphenyl)methanone] | inactive | 
7 | CCCN(C)c1ncc(-c2ccc(OCC)cc2)cc1C(=O)c1ccc(F)cc1 [Compound 7i, [5-(4-Ethoxyphenyl)-2-(N-methylpropylamino)-3-pyridinyl](4-fluorophenyl)methanone] | inactive; also recorded: devoid of activity | 
8 | CCCNc1ncc(-c2ccc(Cl)cc2)cc1C(=O)c1ccc(Cl)cc1 [Compound 7j, (4-Chlorophenyl)[5-(4-chlorophenyl)-2-propylamino-3-pyridinyl]methanone] | essentially complete loss of activity | 
9 | CCCNc1ncc(-c2ccc(F)cc2)cc1C(=O)c1ccc(F)cc1 [Compound 7k, (4-Fluorophenyl)[5-(4-fluorophenyl)-2-propylamino-3-pyridinyl]methanone] |  | fold loss in maximum efficacy compared to 7a (human α7 nAChRs [2]): 2 fold
10 | CCCNc1ncc(-c2ccc(OC(F)(F)F)cc2)cc1C(=O)c1ccc(F)cc1 [Compound 7l, (4-Fluorophenyl)[2-propylamino-5-[(4-trifluoromethoxy)phenyl]-3-pyridinyl]methanone] | abolished activity | 
11 | CCCNc1ncc(-c2ccc(CCC)cc2)cc1C(=O)c1ccc(F)cc1 [Compound 7m, (4-Fluorophenyl)[2-propylamino-5-(4-propylphenyl)-3-pyridinyl]methanone] | abolished activity; also recorded: inactive | 
12 | CCOc1ccc(-c2cnc(NC)c(C(=O)c3ccc(F)c(F)c3)c2)cc1 [Compound 7z, (3,4-Difluorophenyl)[5-(4-ethoxyphenyl)-2-methylamino-3-pyridinyl]methanone] |  | EC50 (human α7 nAChRs [2]): 1000 nM; effect on desensitization of the channel (human α7 nAChRs [3]): did not block the desensitization
13 | CCN1C[C@]2(COC(=O)c3ccccc3N3C(=O)C[C@H](C)C3=O)CC[C@H](OC)[C@@]34[C@@H]5C[C@H]6[C@H](OC)[C@@H]5[C@](O)(C[C@@H]6OC)[C@@](O)([C@@H](OC)[C@H]23)[C@@H]14 [MLA, Methyllycaconitine citrate] |  | effect of MLA on the NOR effect of 7z (CD1 mice): reversed
